Experimental data from different studies.
Each line is one published result; the experiments were not run side by side.
RPS6KA6: Ribosomal protein S6 kinase alpha-6 (RPS6KA6, Homo sapiens, UniProt Q9UK32)
RPS6KA6 N-terminal kinase domain: Ribosomal protein S6 kinase alpha-6, N-terminal kinase domain (RPS6KA6, Homo sapiens, UniProt Q9UK32)
RPS6KA6 C-terminal kinase domain: Ribosomal protein S6 kinase alpha-6, C-terminal kinase domain (RPS6KA6, Homo sapiens, UniProt Q9UK32)

SMILES	target	assay	conditions	measurement	result
COc1ccc(COc2ccc(Cc3cnc(N)nc3N)cc2OC)cc1	RPS6KA6	cell-free assay	0.5 µM	remaining signal	101%
COc1cc2ncnc(Nc3ccc(Oc4ccccc4)c(C)c3C)c2cc1OC	RPS6KA6	enzyme activity, inhibitor	1 µM	inhibition	19%
CC(C)(C)c1nc2c(s1)c1nc(N)ncc1c1ccc(NS(=O)(=O)c3c(F)cccc3F)c(F)c12	RPS6KA6	enzyme activity, inhibitor, radiometric	1 µM	remaining activity	97%
Cc1ccc(C(=O)Nc2ccc(CN3CCN(C)CC3)c(C(F)(F)F)c2)cc1C#Cc1cnc2cccnn12	RPS6KA6	enzyme activity, inhibitor	23.5 nM	activity vs control	84%
Nc1ncnc2occ(-c3ccc(NC(=O)Nc4cc(C(F)(F)F)ccc4F)cc3)c12	RPS6KA6 N-terminal kinase domain	cell-free assay, inhibitor	20 µM	remaining signal	5.5%
Cc1sc(C(=O)NC2COC2)cc1-n1cc(NC(=O)Nc2c(F)cccc2Cl)cn1	RPS6KA6	enzyme activity, inhibitor	10 µM	remaining activity	116%
CN(C)c1ncnc(-c2ccc3nc(Nc4cc(CN5CCN(C(=O)CC(F)(F)F)CC5)ccn4)[nH]c3c2)c1Cl	RPS6KA6 C-terminal kinase domain	cell-free assay, competition with immobilised ligand	1 µM	remaining binding	81%
Cn1c2c(Cl)c(Cl)ccc2c2cn[nH]c(=O)c21	RPS6KA6	thermal stability, DSF	10 µM	ΔTm	2 °C
Oc1ccc(-c2nc(-c3ccncc3)c(-c3ccc(F)cc3)[nH]2)cc1	RPS6KA6	cell-free assay	0.5 µM	remaining signal	110%
Cn1c2c(c3ccc(Cl)c(Cl)c31)C(C#N)C1(CCCCC1)NC2=O (racemic)	RPS6KA6	thermal stability, DSF	10 µM	ΔTm	0 °C
CCCS(=O)(=O)Nc1ccc(F)c(C(=O)c2c[nH]c3ncc(-c4ccc(Cl)cc4)cc23)c1F	RPS6KA6	enzyme activity, inhibitor	1 µM	inhibition	< 10%
CC(C)(O)[C@H]1CC[C@H](Nc2ccc3ncc(-c4cccc(C(F)(F)F)c4)n3n2)CC1	RPS6KA6	enzyme activity, inhibitor	1 µM	remaining activity	91.7%
N#CCCc1ccc2c(c1)-c1[nH]c3ccc([N+](=O)[O-])cc3c1CC(=O)N2	RPS6KA6	cell-free assay	0.5 µM	remaining signal	13.4%
COc1ccc2cc(OCC3(C(=O)O)CN(C(=O)c4ccc(F)cc4)C3)ccc2c1	RPS6KA6 N-terminal kinase domain	cell-free assay, competition with immobilised ligand	1 µM	remaining binding	77%
CCOc1cc(-c2nncn2C)ccc1Nc1ncc2cc(C)nc(NCC(C)(C)C)c2n1	RPS6KA6	enzyme activity, inhibitor, FRET	1 µM	inhibition	24%
Cn1cc(Cl)c2c(Oc3c(F)cc(Nc4cc(Cl)nc(N)n4)cc3F)ccnc21	RPS6KA6 C-terminal kinase domain	cell-free assay, competition with immobilised ligand	0.1 µM	remaining binding	100%
CN1CCC2(CC1)NC(=O)c1c(c3ccc(Cl)c(Cl)c3n1C)C2C#N (racemic)	RPS6KA6	thermal stability, DSF	10 µM	ΔTm	0 °C

SMILES	target	assay	conditions	measurement	result
c1cnn2ncc(-c3ccnc(N4CCC45COC5)n3)c2c1	RPS6KA6 N-terminal kinase domain	binding, competition with immobilised ligand	1 µM	remaining binding	58%
C[S+]([O-])c1ccc(-c2nc(-c3ccncc3)c(-c3ccc(F)cc3)[nH]2)cc1 (stereo not shown)	RPS6KA6	cell-free assay	0.5 µM	remaining signal	110%
N[C@@H]1CCN(c2nccc(-c3cnn4ncccc34)n2)C1	RPS6KA6 C-terminal kinase domain	binding, competition with immobilised ligand	1 µM	remaining binding	100%
C[C@@H]1CCN(C(=O)CC#N)C[C@@H]1N(C)c1ncnc2[nH]ccc12	RPS6KA6	cell-free assay, inhibitor	0.5 µM	remaining signal	98.1%
C[C@@H]1CCN(c2nccc(-c3cnn4ncccc34)n2)C1	RPS6KA6 N-terminal kinase domain	binding, competition with immobilised ligand	1 µM	remaining binding	71%
COc1cc(Cl)c(C(=O)N[C@@H](CN[C@H]2CC[C@@H](N)CC2)Cc2ccc(C#N)cc2)cc1-c1ccc(CN[C@H](C)c2ccc(C)cc2)o1	RPS6KA6	enzyme activity, inhibitor	1 µM	remaining activity	97%
CO[C@@H](C)c1c(Nc2ccc([C@@H](N(C)C(=O)C3CCS(=O)(=O)CC3)C(F)(F)F)cc2)cnc2cc(Cl)nn12	RPS6KA6 C-terminal kinase domain	cell-free assay, competition with immobilised ligand	1 µM	remaining binding	98%
CN(CCCC(F)(F)F)c1nccc(-c2cnn3ncccc23)n1	RPS6KA6 C-terminal kinase domain	binding, competition with immobilised ligand	1 µM	remaining binding	100%
Cn1nc(C(=O)NCc2ccc(C(=O)O)cc2)cc1-c1ccc2[nH]ccc2c1	RPS6KA6 C-terminal kinase domain	cell-free assay, competition with immobilised ligand	0.1 µM	remaining binding	85%
O=C(Nc1cnn(-c2csc(C(=O)NC3COC3)c2)c1)Nc1c(F)cccc1Cl	RPS6KA6	enzyme activity, inhibitor	5 µM	remaining activity	92.2%
CC/C(=N\NC(=O)NCc1cccc(O)c1)c1ccc(O)c(C)c1O	RPS6KA6	enzyme activity, inhibitor	0.1 µM	inhibition	66.4%
O=C(N[C@H]1CCCCC/C=C\C2C[C@@]2(C(=O)O)NC(=O)[C@@H]2C[C@@H](Oc3ccncc3)CN2C1=O)OC1CCCC1 (stereo partly shown)	RPS6KA6 N-terminal kinase domain	binding, competition with immobilised ligand	1 µM	remaining binding	60%
CNC(=O)c1cc(Oc2ccc(NC(=O)Nc3ccc(Cl)c(C(F)(F)F)c3)cc2)ccn1	RPS6KA6	enzyme activity, inhibitor	10 µM	inhibition	-16%
CS(=O)(=O)N1CCCC(NC(=O)[C@H](CCC2CCCCC2)NC(=O)c2ccc(CNC(=O)c3cnc4ccccn34)cc2)C1 (stereo partly shown)	RPS6KA6 N-terminal kinase domain	cell-free assay, competition with immobilised ligand	0.1 µM	remaining binding	97%
Cc1cc(NC(=O)c2cccc3cc(-c4cccc5[nH]nc(N)c45)ccc23)ccc1F	RPS6KA6	enzyme activity, inhibitor	0.1 µM	activity vs control	94%
Cn1c2c(Cl)c(Cl)ccc2c2cc(N)[nH]c(=O)c21	RPS6KA6	thermal stability, DSF	10 µM	ΔTm	3.3 °C
COc1ccc2c(c1)O[C@H](c1ccc(OC)c(OC)c1)C[C@@H]2NC(=O)C1(c2ccc3c(c2)OC(F)(F)O3)CC1	RPS6KA6 C-terminal kinase domain	cell-free assay, competition with immobilised ligand	1 µM	remaining binding	91%
